Active and inactive are the calls of the source. No cut-off for these calls is given here.

One data set concerns Human alphaherpesvirus 2. The data set can be described thus: Antiviral activity against HSV2 assessed as inhibition of viral replication. The data set is classed as functional, organism-based. Summed up: (§1)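 Cell culture virus assays. Inhibition of virus replication and compound cytotoxicity were scored by microscopic examination and confirmed by a colorimetric MTS cell viability assay. Selectivity index is the ratio of cytotoxic to antiviral concentration.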

The next data set has as its system Coxsackievirus B4. The data set can be described thus: Antiviral activity against Coxsackievirus B4 assessed as inhibition of viral replication. The data set is classed as functional, organism-based. In a few lines: as §1
The test system of the next data set is Human alphaherpesvirus 1. The data set can be described thus: Antiviral activity against HSV1 assessed as inhibition of viral replication. The data set is classed as functional, organism-based. In a few lines: as §1
Data set [1] concerns Vesicular stomatitis virus. The experiment in a line: Antiviral activity against VSV in HeLa cells assessed as inhibition of viral replication. Format: functional, organism-based. Summed up:
as §1

The subject of a further data set is Punta Toro virus. The data set can be described thus: Antiviral activity against Punta Toro virus assessed as inhibition of viral replication. The data set is classed as functional, organism-based. In a few lines:
as §1

A short description of data set [2]: Antagonist activity at NMDAR in rat cerebellar granule neurons assessed as inhibition of glutamate-induced calcium flux after 5 mins using FURA-2AM in presence of glycine. The data set is classed as functional. Summed up:
(§2)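 Primary cerebellar granule neuron cultures grown on poly-L-lysine-coated glass coverslips and used after 7-14 days in vitro. Intracellular calcium recorded in real time over 1200 s. Cells were stimulated with NMDA or glutamate (100 μM, with 10 μM glycine), then given increasing cumulative compound concentrations. Percent inhibition at each concentration was fitted by non-linear regression (variable slope). At least three experiments on three culture batches.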

In data set [3] the test system is Vesicular stomatitis virus. The data set can be described thus: Antiviral activity against VSV in human HEL cells assessed as viability by MTS based microscopy. Format: functional, organism-based. Summed up: as §1
For another data set, the system named is Sindbis virus. The data set can be described thus: Antiviral activity against Sindbis virus assessed as inhibition of viral replication. Format: functional, organism-based. Summed up: as §1
In a further data set the test system is Reovirus sp. The experiment in a line: Antiviral activity against Reovirus 1 assessed as inhibition of viral replication. The data set is classed as functional, organism-based. Summed up:
as §1

A further data set concerns Vaccinia virus. The experiment in a line: Antiviral activity against Vaccinia virus assessed as inhibition of viral replication. The data set is classed as functional, organism-based. The following applies: Orthopoxvirus vaccinia. Summed up:
as §1

Data set [4] concerns Respiratory syncytial virus. The experiment in a line: Antiviral activity against RSV assessed as inhibition of viral replication. Format: functional, organism-based. Summed up: as §1
The nature of data set [5]: Antagonist activity at NMDAR in rat cerebellar granule neurons assessed as inhibition of NMDA-induced calcium flux after 5 mins using FURA-2AM in presence of glycine. The data set is classed as functional. Summed up: as §2
For orientation: Calcium flux is commonly read through the fluorescence of an indicator in the cells.

The next data set relates to Human respirovirus 3. The data set can be described thus: Antiviral activity against Parainfluenza-3 virus assessed as inhibition of viral replication. Format: functional, organism-based. Summed up: as §1
In the next data set the test system is Feline coronavirus. The experiment in a line: Antiviral activity against Feline coronavirus assessed as inhibition of viral replication. Format: functional, organism-based. Summed up:
as §1

Data set [6] concerns Trypanosoma brucei. The data set can be described thus: Antitrypanosomal activity against bloodstream form of Trypanosoma brucei 427 after 48 hrs by hemocytometer analysis. Format: functional, organism-based. The following applies: Trypanosoma brucei, 427, 48 h.
Data set [7] is described as follows: Selectivity index, ratio of cytotoxicity for HeLa cells to ratio of EC50 for Vesicular stomatitis virus. Format: toxicity, cell-based. The following applies: human, read-out: Selectivity Index. In a few lines: as §1
The target in data set [8] is Matrix protein 2 (Influenza A virus) (UniProt P06821). The data set can be described thus: Inhibition of Influenza A virus (A/Puerto Rico/8/1934(H1N1)) M2 channel expressed in Xenopus oocytes at 100 uM by two-electrode voltage clamp assay. The following applies: Oocyte. Format: cell-based. On the technique in general: In two-electrode clamp one electrode senses voltage and the other passes current.

The next data set relates to H3N2 subtype. The data set can be described thus: Antiinfluenza activity against Influenza A virus (A/Hong Kong/7/1987(H3N2)) assessed as inhibition of viral replication. The data set is classed as functional, organism-based. In a few lines: as §1
The subject of a further data set is Influenza B virus. The experiment in a line: Antiinfluenza activity against Influenza B virus (B/Hong Kong/05/1972) assessed as inhibition of viral replication. The data set is classed as functional. In a few lines:
as §1

For another data set, the system named is Influenza A virus. The data set can be described thus: Antiinfluenza activity against Influenza A virus (A/Puerto Rico/8/1934(H1N1)) assessed as inhibition of viral replication. The data set is classed as functional, organism-based. In a few lines:
as §1

Data set [9] concerns Trypanosoma brucei. The data set can be described thus: Ratio of compound IC90 to rimantadine IC90 for bloodstream form of Trypanosoma brucei 427. Format: functional.

Matrix protein 2 (Influenza A virus), sequence (P06821 whole entry): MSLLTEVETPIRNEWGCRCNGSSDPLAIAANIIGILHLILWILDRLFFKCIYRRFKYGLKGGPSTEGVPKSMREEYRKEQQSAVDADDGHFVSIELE

One may read the EC50 as the concentration needed to bring the measured effect to its halfway point. As a reminder, the IC50 is the concentration that inhibits the measured activity by half. In the case of `CC12CC3CC(N4CCCCC4)(CC(C1)c1ccccc13)C2`, the result (with Human alphaherpesvirus 2; with Coxsackievirus B4; in the data set on Human alphaherpesvirus 1; in the data set with Punta Toro virus; in [3]; in the data set on Sindbis virus) was inactive. Further, the result (in the data set on Reovirus sp.; in the data set on Vaccinia virus; in data set [4]; with Human respirovirus 3; with Feline coronavirus) was inactive. In addition, in [1], the EC50 came to 54 µM. Also, the results for the half-maximal inhibitory concentration (IC50) in data set [2] and in data set [5] were greater than 500 µM and 101 µM, respectively.

A word on the IC90: it is the concentration at which the effect reaches the 90% level. For `CNC12CC3CC(C)(CC(C1)c1ccccc13)C2`, the outcome in the data set with Human alphaherpesvirus 2, in the data set with Coxsackievirus B4, with Human alphaherpesvirus 1, with Punta Toro virus, in the data set with Sindbis virus and in the data set on Reovirus sp. was inactive. Besides, the outcome (with Vaccinia virus; in [4]; in the data set on Human respirovirus 3; in the data set with Feline coronavirus) was inactive. Also, the IC50 was determined as 4.46 µM in the data set with Trypanosoma brucei [6], 455 µM in [2] and 19.4 µM in data set [5]. The same compound displayed an IC90 in the data set on Trypanosoma brucei [6] of 6.66 µM.

With `C#CCN(CC#C)C12CC3CC(C)(CC(C1)c1ccccc13)C2`, the outcome (in the data set on Human alphaherpesvirus 2; with Coxsackievirus B4; with Human alphaherpesvirus 1; with Punta Toro virus; in data set [3]; with Sindbis virus) was inactive. The result (with Reovirus sp.; in the data set with Vaccinia virus; in data set [4]; with Human respirovirus 3; with Feline coronavirus) was inactive. Further, the IC50 in the data set on Trypanosoma brucei [6] was 13.4 µM; in [2], greater than 500 µM; in [5] it was greater than 200 µM. Besides, the IC90 in the data set on Trypanosoma brucei [6] amounted to 21.6 µM. Moreover, the EC50 in [1] is 4 µM. In addition, the selectivity ratio in data set [7] stood at 25.

On to `CC12CC3CC(NCc4ccccc4)(CC(C1)c1ccccc13)C2`, for which the outcome in the data set with Human alphaherpesvirus 2, in the data set with Coxsackievirus B4, in the data set with Human alphaherpesvirus 1, in the data set with Punta Toro virus, with H3N2 subtype and with Sindbis virus was inactive. Also, the result (in the data set with Influenza B virus; in the data set on Reovirus sp.; with Vaccinia virus; in data set [4]; in the data set with Human respirovirus 3; in the data set with Feline coronavirus) was inactive. For the same compound, in [8], the inhibition entry was “inactive”. In addition, the IC50 in the data set on Trypanosoma brucei [6] is 3 µM; in data set [2] it was greater than 500 µM; in [5], greater than 200 µM. Further, in the data set with Trypanosoma brucei [6], the IC90 was 6.55 µM. Also, the EC50 in the data set with Influenza A virus was determined as 10 µM.

Consider `CC12CC3CC(C)(C1)CC(N)(C3)C2` [MEMANTINE], for which, in the data set with Trypanosoma brucei [6], the IC90 stood at 21.4 µM.

Take `C#CCNC12CC3CC(C)(CC(C1)c1ccccc13)C2`: the result in the data set with Human alphaherpesvirus 2, in the data set with Coxsackievirus B4, in the data set with Human alphaherpesvirus 1, in the data set on Punta Toro virus, in the data set with Sindbis virus and in the data set with Reovirus sp. was inactive. Moreover, the outcome (in the data set with Vaccinia virus; in [4]; in the data set on Human respirovirus 3; in the data set with Feline coronavirus) was inactive. Moreover, the results for the concentration for half-maximal inhibition (IC50) (in the data set with Trypanosoma brucei [6]; in data set [2]; in data set [5]) were 1.99 µM, greater than 500 µM and 27.5 µM, respectively. The IC90 in the data set with Trypanosoma brucei [6] came out at 3.14 µM. Also, the Ratio with Trypanosoma brucei [9] is reported as greater than 4.

Turning to `CN(Cc1ccccc1)C12CC3CC(C)(CC(C1)c1ccccc13)C2`, the result in the data set with Human alphaherpesvirus 2, with Coxsackievirus B4, in the data set on Human alphaherpesvirus 1, with Punta Toro virus, in the data set on Sindbis virus and in the data set with Reovirus sp. was inactive. The result (with Vaccinia virus; in [4]; in the data set with Human respirovirus 3; with Feline coronavirus) was inactive. Moreover, the IC50 in the data set with Trypanosoma brucei [6] is 5.25 µM; in data set [2], greater than 500 µM; in data set [5], greater than 200 µM. In the data set with Trypanosoma brucei [6], this compound displayed an IC90 of 10.8 µM.

For `CC(N)C12CC3CC(CC(C3)C1)C2` (centres undefined) [RIMANTADINE], the IC90 with Trypanosoma brucei [6] is 14 µM.

As for `CC12CC3CC(N)(CC(C1)c1ccccc13)C2`, the result in the data set with Human alphaherpesvirus 2, in the data set on Coxsackievirus B4, with Human alphaherpesvirus 1, with Punta Toro virus, in the data set with Sindbis virus and in the data set on Reovirus sp. was inactive. Also, the outcome (in the data set with Vaccinia virus; in [4]; in the data set on Human respirovirus 3; with Feline coronavirus) was inactive. Besides, the inhibition entry in data set [8] was “inactive”. Also, the concentration for half-maximal inhibition (IC50) in the data set with Trypanosoma brucei [6] stood at 4.8 µM; in [2] it was 22 µM; in data set [5], 13.6 µM. The same compound returned an IC90 in the data set with Trypanosoma brucei [6] of 9.6 µM.

Regarding `CN(C)C12CC3CC(C)(CC(C1)c1ccccc13)C2`, the result in the data set on Human alphaherpesvirus 2, in the data set on Coxsackievirus B4, with Human alphaherpesvirus 1, with Punta Toro virus, in the data set on Sindbis virus and with Reovirus sp. was inactive. Also, the result (with Vaccinia virus; in [4]; with Human respirovirus 3; in the data set with Feline coronavirus) was inactive. In data set [8], the inhibition entry was “inactive”. The figures for the IC50 (in the data set with Trypanosoma brucei [6]; in [2]; in [5]) were 1.99 µM, 87 µM and 11.8 µM, respectively. In addition, it took 3.14 µM to reach the 90% level in the data set on Trypanosoma brucei [6] (IC90).

For the origin of these results see ChEMBL document CHEMBL1933044.
